# hIAP activ – human IAP activators, primary screen, biochemical, luminescence, uHTS; Intestinal-type alkaline phosphatase (Homo sapiens), P09923; purified human IAP, CDP-Star luminescence, 30 min; stronger effect = higher value; 1 = vehicle-only enzyme, 0 = enzyme-free background; activation factor at 10 µM; 330,000 tested, 0.16% active; AID 2524, 2010;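 active = activation factor of the enzyme at least 2-fold when tested at 20 µM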
# Target sequence (P09923 whole entry, looked up): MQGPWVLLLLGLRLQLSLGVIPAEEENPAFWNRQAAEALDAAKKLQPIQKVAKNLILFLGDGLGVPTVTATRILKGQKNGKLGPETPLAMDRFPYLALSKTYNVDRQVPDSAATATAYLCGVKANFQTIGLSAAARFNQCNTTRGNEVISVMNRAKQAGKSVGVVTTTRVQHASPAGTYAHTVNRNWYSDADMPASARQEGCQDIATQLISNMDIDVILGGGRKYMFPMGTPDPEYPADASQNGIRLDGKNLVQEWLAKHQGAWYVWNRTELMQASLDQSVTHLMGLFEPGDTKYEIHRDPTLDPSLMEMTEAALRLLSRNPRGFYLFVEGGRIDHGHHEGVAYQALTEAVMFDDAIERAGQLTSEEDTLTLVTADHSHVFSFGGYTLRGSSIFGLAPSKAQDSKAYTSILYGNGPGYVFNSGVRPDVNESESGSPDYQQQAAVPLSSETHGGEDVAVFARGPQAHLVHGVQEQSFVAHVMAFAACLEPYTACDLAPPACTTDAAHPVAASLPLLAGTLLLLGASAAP
# hIAP inh – human IAP inhibitors, primary screen, biochemical, luminescence, uHTS. 330,000 tested, 0.12% active. Intestinal-type alkaline phosphatase (Homo sapiens), P09923. inhibition, % at 10 µM. purified IAP, CDP-Star luminescence, 30 min. AID 2544, 2010;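 active = inhibition reaching a set limit with compound at 10 µM in the primary screen, cut at about 35% in these data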;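 also: plate controls were DMSO wells with enzyme for no effect and no-enzyme buffer wells for full effect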
# mIAP block – inhibitors of mouse IAP, primary screen, biochemical, luminescence, uHTS; intestinal alkaline phosphatase [Mus musculus]; purified mouse IAP, CDP-Star luminescence, 30 min; inhibition, % at 10 µM; 330,000 tested, 0.2% active; AID 2806, 2010;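 active = inhibition of at least 40% at 10 µM in the primary screen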;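 also: plate controls were DMSO with enzyme for no effect and no enzyme wells for full effect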
# bIAP inh – bovine intestinal alkaline phosphatase inhibitors, primary screen, selectivity assay for TNAP inhibitor project, biochemical, bovine IAP, CDP-star luminescence; inhibition, % at 20 µM; purified bovine IAP, 30 min; 190,000 tested, under 10 active; alkaline phosphatase, intestinal [Bos taurus];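 active = over 50% inhibition of intestinal alkaline phosphatase at 20 µM in the single-dose screen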
#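 Assay system – bovine IAP enzyme · Quantity – bovine IAP at 1/65,000,000 final dilution · Detection – CDP-star luminescence signal · Times – 30 min reaction at room temperature · Also added – CDP-star substrate at 30 µM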
# bIAP activator – bovine intestinal alkaline phosphatase activators, primary screen, biochemical, bovine IAP, CDP-star luminescence; alkaline phosphatase, intestinal [Bos taurus]; purified bovine IAP, 30 min; stronger effect = higher value; fold of DMSO-control signal, blank-subtracted; activation factor at 20 µM; 200,000 tested, 0.17% active; AID 1016, 2008;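 active = activation factor of 2 or more at 20 µM, a signal rise over negative controls twice the positive control's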
# mIAP act – activators of mouse IAP, primary screen, biochemical, luminescence, uHTS | intestinal alkaline phosphatase [Mus musculus] | muIAP, CDP-Star luminescence, 30 min; stronger effect = higher value; 1 = vehicle-only enzyme signal, 0 = enzyme-free wells | activation factor at 10 µM | 330,000 tested, 0.24% active | AID 2805, 2010;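 active = activation factor of at least 2 at 20 µM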
#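 System: Mouse IAP enzyme | Also added: CDP-Star substrate | Dosing: Compounds dispensed in DMSO | Schedule: 30 min enzyme-substrate-compound incubation at room temperature | Technique: Chemiluminescence readout | Control set: DMSO-only wells and no-enzyme negative control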
# hIAP act conf – human IAP activators, confirmation, biochemical, luminescence, single concentration, uHTS hits; shares compounds with hIAP activ; purified IAP, CDP-Star luminescence, 30 min; stronger effect = lower value; activation (%Activity, negative = activation), % at 8.3 µM; 880 tested, 10% active; AID 434926, 2010;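 active = at least twofold enzyme activation in any of six single-dose repeats, which the averaged readout prints as negative percent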
# Starred values were filed as active, the others as inactive; · = no result shown. This is a sample that favours compounds with a hit; in the whole collection about 0.77% have one here.
SMILES,hIAP activ,hIAP inh,mIAP block,bIAP inh,bIAP activator,mIAP act,hIAP act conf
Cc1ccc(CNC(=O)c2cc(-c3cc(C)cc(C)c3O)n[nH]2)cc1,1.9,-90,-21,·,·,1.2,·
Cc1cc(-n2c(SCC(=O)Nc3ccc(F)c(F)c3)nc3n[nH]c(C)c3c2=N)ccc1Cl,2.1*,-107,-14,·,·,1.1,-40
CCc1ccc(OCC(=O)Nc2ccc3oc(=O)ccc3c2)cc1,0.83,17,-4,·,·,1,·
COc1cc(OC)c(OC)cc1/C=N/n1c(-c2n[nH]c3c2CCC3)n[nH]c1=S,2.1*,-107,-8,·,·,1.1,-42
O=C(N/N=C/c1ccco1)c1cc(-c2ccc3ccccc3c2)n[nH]1,2.1*,-108,4,-42,1.4,0.96,-15
C[C@H]1C(c2ccc(F)cc2)=NN(c2ccccc2)[C@@H]1CO,·,·,-59,·,·,1.6,·
COc1cccc(C2(c3cccc(OC)c3)CC2C(=O)Nc2cccc3ccccc23)c1 (configuration not stated),1.2,-16,-6,40,0.6,1.1,·
CCC1(c2ccccc2)NC(=O)N(CC(=O)Nc2ccccc2C(=O)N2CCCCC2)C1=O (configuration not stated),1.1,-5,-8,·,·,1.1,·
CCc1nn(CC(=O)NC(C)CCc2ccccc2)c(=O)c2cc3cc(F)ccc3n12 (configuration not stated),2.2*,-120,-12,·,·,1.1,-59
COc1cccc(/C=N/NC(=O)c2cc(-c3ccccn3)nc3ccccc23)c1O,2.1*,-113,0,·,·,1,-1
CCOC(=O)Nc1sc(C)c(C)c1C(N)=O,0.7,30,0,1,1,0.99,·
COc1ccc2cc(S(=O)(=O)NC3CC(C)(C)NC(C)(C)C3)ccc2c1,1.2,-17,9,·,·,0.91,·
Nc1c(N2CCCC2)cc(Cl)c2nonc12,0.65,35*,12,26,0.7,0.88,41
Cc1ccc(NC(=O)NNC(=O)c2cc3ccccc3cc2O)cc1,2.1*,-112,4,·,·,0.96,-70*
O=C(N/N=C/c1ccc(F)cc1)c1cc(-c2ccccn2)nc2ccccc12,0.96,4,13,·,·,0.87,·
Cc1ccc(C(=O)NNC(=O)c2n[nH]c(=O)c3ccccc23)cc1C,2.2*,-118,16,·,·,0.84,-41
CCCCNC(=O)c1cn(CC)c2ccc(S(=O)(=O)N3CCCC3)cc2c1=O,0.82,18,-2,·,·,1,·
CC(C)C(C(=O)O)N1C(=O)/C(=C/c2cccn2C)SC1=S (configuration not stated),·,·,·,-10,1.1,·,·
C/C(=N/Nc1ccccc1[N+](=O)[O-])c1ccc([N+](=O)[O-])cc1,0.63,37*,9,·,·,0.91,-233*
O=C(Nc1cccc(F)c1)c1ccc(-c2ccccc2C(F)(F)F)o1,·,·,·,-24,1.2,·,·
CCCOC(=O)c1ccc(Oc2c(-c3ccc(O)cc3O)n[nH]c2C)cc1,2.3*,-132,-12,-48,1.5,1.1,-62
CCn1cc(CN2CCN(C)C(CCO)C2)c2ccccc21 (configuration not stated),2.8*,-185,-2,·,·,1,29
Cc1cccc(NC(=O)C2CC(=O)n3cnnc3S2)c1 (configuration not stated),2.1*,-114,9,-1,1,0.91,-12
CCOc1ccc(NC(=O)COC(=O)C23CC4CC(CC(C4)C2)C3)c([N+](=O)[O-])c1,0.91,9,-2,27,0.7,1,·
COc1ccc(NC(=O)CN2C(=O)COc3ccc(S(=O)(=O)N4CCCCCC4)cc32)cc1,0.63,37*,-3,·,·,1,7
CCOc1ccc(CCNC(=O)c2cc(-c3ccccc3)c(N3CCOCC3)s2)cc1OCC,2.5*,-152,-116,·,·,2.2*,1
Cc1cc(C(=O)NNC(=O)COc2ccccc2Cl)n[nH]1,3.1*,-214,12,·,·,0.88,8
COc1ccc(CC(=O)NNC2=Nc3cccc4cccc2c34)cc1,2.2*,-119,-6,·,·,1.1,12
